{"source": "ChEMBL document CHEMBL3352174", "about": "“Identification of a New RXRα Antagonist Targeting the Coregulator-Binding Site” (ACS Med Chem Lett, 2014)", "key": {"HepG2": {"system": "HepG2", "test": "Induction of apoptosis in TNFalpha-stimulated human HepG2 cells assessed as PARP cleavage at 5 and 10 uM pre-treated for 24 hrs before TNFalpha addition by immunoblotting method", "format": "functional, cell-based", "how_it_was_run": "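A549 or HepG2 cells were treated with compound for 24 h, with or without subsequent TNFα (20 ng/mL) for 30 min. Lysates were immunoblotted for PARP cleavage as the apoptosis marker. One of three to five similar experiments shown.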"}, "[1]": {"target": "T1, Oxysterols receptor LXR-alpha (Homo sapiens) (UniProt Q13133)", "T1 sequence (whole entry)": "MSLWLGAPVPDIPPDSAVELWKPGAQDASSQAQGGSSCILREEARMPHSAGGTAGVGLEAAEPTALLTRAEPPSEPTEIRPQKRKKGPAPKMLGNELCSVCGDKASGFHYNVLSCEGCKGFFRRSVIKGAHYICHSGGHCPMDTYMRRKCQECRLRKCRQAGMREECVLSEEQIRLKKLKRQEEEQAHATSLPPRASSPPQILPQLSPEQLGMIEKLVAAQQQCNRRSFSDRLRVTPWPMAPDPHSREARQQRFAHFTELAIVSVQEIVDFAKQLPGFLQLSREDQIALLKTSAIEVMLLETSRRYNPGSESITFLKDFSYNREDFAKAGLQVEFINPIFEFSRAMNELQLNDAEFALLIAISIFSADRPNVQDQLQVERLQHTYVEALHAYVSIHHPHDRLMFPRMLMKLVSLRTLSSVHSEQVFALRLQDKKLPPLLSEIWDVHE", "test": "Antagonist activity against LXRalpha ligand binding domain (unknown origin) expressed in human MCF7 cells assessed as inhibition of T09-induced receptor transactivation at 10 uM after 18 hrs by luciferase reporter gene based mammalian one-hybrid assay", "format": "cell-based"}, "[2]": {"target": "T2, Retinoic acid receptor RXR-alpha (Homo sapiens) (UniProt P19793)", "T2 sequence (whole entry)": "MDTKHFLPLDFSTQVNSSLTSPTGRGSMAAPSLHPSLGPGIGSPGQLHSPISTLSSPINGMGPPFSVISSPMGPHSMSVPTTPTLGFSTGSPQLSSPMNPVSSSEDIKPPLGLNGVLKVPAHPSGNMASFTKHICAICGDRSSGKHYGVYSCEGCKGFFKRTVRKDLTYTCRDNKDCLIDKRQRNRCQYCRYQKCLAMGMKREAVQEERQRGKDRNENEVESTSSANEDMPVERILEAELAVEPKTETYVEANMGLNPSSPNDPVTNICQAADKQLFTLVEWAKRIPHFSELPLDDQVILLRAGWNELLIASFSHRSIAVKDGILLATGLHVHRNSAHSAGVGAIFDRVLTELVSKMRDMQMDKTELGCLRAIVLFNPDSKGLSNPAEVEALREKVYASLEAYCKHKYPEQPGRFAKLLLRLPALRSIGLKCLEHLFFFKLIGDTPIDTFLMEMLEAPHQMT", "test": "Antagonist activity against RXRalpha in human HepG2 cells assessed as inhibition of AKT phosphorylation at 5 and 10 uM after 24 hrs by Western blotting method", "format": "cell-based", "how_it_was_run": "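A549 or HepG2 cells were exposed to compound for 24 h, then with or without TNFα (20 ng/mL) for 30 min more. Lysates were immunoblotted for AKT activation. One of three to five similar experiments shown.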"}, "[3]": {"system": "T3, Retinoic acid receptor RXR-alpha (Homo sapiens), P19793 [C432W]", "T3 sequence (whole entry)": "T2 sequence (whole entry) with C432W", "test": "Antagonist activity against RXRalpha C432W/F313A mutant (unknown origin) expressed in human HEK293T cells assessed as inhibition of constitutive receptor transactivation at 1 to 10 uM after 18 hrs by luciferase reporter gene based mammalian one-hybrid assay", "conditions": "HEK-293T"}, "[4]": {"target": "Retinoic acid receptor alpha/Retinoid X receptor alpha (Homo sapiens) (UniProt P10276+P19793)", "test": "Antagonist activity against RXRalpha/RARalpha ligand binding domain (unknown origin) expressed in human HEK293T cells assessed as inhibition of 9-cis-RA/T09-induced receptor transactivation at 2 and 10 uM after 18 hrs by luciferase reporter gene based mammalian one-hybrid assay", "format": "cell-based", "conditions": "HEK-293T"}, "[5]": {"system": "T4, Retinoic acid receptor RXR-alpha (Homo sapiens), P19793 [A272W]", "T4 sequence (whole entry)": "T2 sequence (whole entry) with A272W", "test": "Antagonist activity against RXRalpha A272W/F313A mutant (unknown origin) expressed in human HEK293T cells assessed as inhibition of constitutive receptor transactivation at 1 to 10 uM after 18 hrs by luciferase reporter gene based mammalian one-hybrid assay", "conditions": "HEK-293T"}, "MCF7": {"system": "MCF7", "test": "Growth inhibition of tRXRalpha stably expressing human MCF7 cells at 2 to 10 uM after 48 hrs by MTT assay", "format": "functional, cell-based"}, "[6]": {"target": "T2, Retinoic acid receptor RXR-alpha (Homo sapiens)", "test": "Antagonist activity against RXRalpha in human colon cancer cells assessed as inhibition of AKT phosphorylation at 5 and 10 uM after 24 hrs by Western blotting method", "format": "cell-based", "conditions": "Cancer cell lines"}}, "note": "Numbering of substitutions follows the chain as printed. The source made the active and inactive calls. No cut-off for these calls is given here."}
{"smiles": "Cc1cc(=O)oc2c(/C=N/NC(=O)CSc3nc4ccccc4s3)c(O)ccc12", "values": [{"measurement": "Activity", "setting": "HepG2", "value": "Active"}, {"measurement": "inhibition", "setting": "[1]", "value": "Active"}, {"measurement": "inhibition", "setting": "[2]", "value": "Dose-dependent effect"}, {"measurement": "inhibition", "setting": "[3]", "value": "Dose-dependent effect"}, {"measurement": "inhibition", "setting": "[4]", "value": "inactive"}, {"measurement": "inhibition", "setting": "[5]", "value": "Dose-dependent effect"}, {"measurement": "growth inhibition (GI)", "setting": "MCF7", "value": "Active"}, {"measurement": "inhibition", "setting": "[6]", "value": "Active"}]}
